Test results published in PMC2610486 (Bioorganic & medicinal chemistry, 2008).

Assays:
[1] = biological target: T1, Cyp4F2 (tocopherol-ω-hydroxylase) (Homo sapiens, UniProt P78329); assay: Inhibition of γ-tocopherol metabolism; type: cell-based; conditions: HepG2 cells; at concentrations as low as 250 nM
T1 sequence (P78329 5-520): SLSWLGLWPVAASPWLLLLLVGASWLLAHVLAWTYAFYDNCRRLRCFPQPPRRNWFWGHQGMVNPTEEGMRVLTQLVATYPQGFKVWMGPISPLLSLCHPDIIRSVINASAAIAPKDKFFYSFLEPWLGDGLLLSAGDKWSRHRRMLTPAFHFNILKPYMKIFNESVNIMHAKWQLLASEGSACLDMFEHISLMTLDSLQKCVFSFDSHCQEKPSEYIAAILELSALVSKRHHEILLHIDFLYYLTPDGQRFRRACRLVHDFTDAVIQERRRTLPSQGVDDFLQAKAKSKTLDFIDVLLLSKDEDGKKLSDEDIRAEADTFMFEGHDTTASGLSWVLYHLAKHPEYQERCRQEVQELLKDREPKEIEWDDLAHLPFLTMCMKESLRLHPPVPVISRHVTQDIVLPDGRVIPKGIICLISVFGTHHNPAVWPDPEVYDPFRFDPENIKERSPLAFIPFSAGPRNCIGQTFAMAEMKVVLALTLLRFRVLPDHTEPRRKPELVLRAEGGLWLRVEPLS

HepG2 cells = type: cell-based, human; conditions: HepG2 cultures
tocopherol ω-hydroxylase = assay: Tissue enrichment in δ-tocopherol in mice fed δ-tocopherol with or without 1; type: in vivo, mouse
In short: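 Two groups of three male FVB/N mice were fed 10 days on ground chow with δ-tocopherol (6000 mg/kg diet), with or without test compound (500 mg/kg diet). Compound in ethanol and δ-tocopherol were premixed in diglyceride oil, then added to chow. Mice were fasted 5 h and euthanised. Plasma, liver and bile tocopherols were measured by GC-MS with d9-α-tocopherol internal standard. Results are δ-/α-tocopherol ratios, given as means and SD.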

CYP3A4 = CYP3A4 (Homo sapiens, UniProt P08684); assay: Testosterone-6-hydroxylase activity in HepG2/C3A cell culture; type: cell-based; conditions: HepG2/C3A cultures; 50 µM testosterone, 48 hr
In short: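 Confluent HepG2 cultures were pre-incubated 4 h with test compound or ethanol control, then 50 µM testosterone was added. After 48 h incubation, medium was extracted with ethyl acetate and 6-hydroxytestosterone, as its trimethylsilyl ether, was quantified by GC-MS. Results are percent inhibition, given as means and standard deviation.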

[2] = male FVB/N mice, 500 mg 1 per kg diet with δ-tocopherol 6000 mg per kg diet, 10 days, P<0.05

Sequence of CYP3A4 (P08684 whole entry): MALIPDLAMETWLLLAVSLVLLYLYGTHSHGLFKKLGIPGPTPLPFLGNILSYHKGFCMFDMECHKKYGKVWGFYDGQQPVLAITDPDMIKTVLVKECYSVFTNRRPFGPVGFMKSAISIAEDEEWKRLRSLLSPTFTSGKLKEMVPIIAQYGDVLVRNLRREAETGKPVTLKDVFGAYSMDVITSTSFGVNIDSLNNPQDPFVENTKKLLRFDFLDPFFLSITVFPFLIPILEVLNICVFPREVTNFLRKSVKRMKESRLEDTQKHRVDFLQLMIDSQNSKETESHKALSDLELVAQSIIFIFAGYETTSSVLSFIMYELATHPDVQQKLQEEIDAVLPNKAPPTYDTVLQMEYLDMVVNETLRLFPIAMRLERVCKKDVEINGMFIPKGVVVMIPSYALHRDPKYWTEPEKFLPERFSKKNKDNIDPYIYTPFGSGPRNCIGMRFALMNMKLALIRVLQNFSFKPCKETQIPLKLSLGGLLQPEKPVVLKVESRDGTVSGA

Row | Structure (SMILES) | Inhibition of γ-tocopherol metabolism [1] | Effect on total cell protein (HepG2 cells) | Morphology of monolayers (HepG2 cells) | Level of δ-tocopherol in mice (tocopherol ω-hydroxylase; 1 at 500 mg per kg of diet that also contained δ-tocopherol) | Change in δ-tocopherol / α-tocopherol ratio in bile (tocopherol ω-hydroxylase; [2]) | Change in δ-tocopherol / α-tocopherol ratio in liver (tocopherol ω-hydroxylase; [2]) | Effect on α-tocopherol status (tocopherol ω-hydroxylase; mice fed δ-tocopherol with or without 1) | Effect on testosterone-6-hydroxylase (CYP3A4) activity (qualitative) (CYP3A4)
1 | Cc1c(C)c2c(c(C)c1O)CC[C@@](C)(CCCCCCCCCn1ccnc1)O2 [Compound 1, (R)-2-(9-(1H-imidazol-1-yl)nonyl)-2,5,7,8-tetramethylchroman-6-ol] | complete inhibition | no effect | normal | raised | tripled | doubling | no evidence that α-tocopherol status was affected | inhibited
2 | Cc1c(C)c2c(c(C)c1O)CC[C@@](C)(CCCCCCCCCn1cncn1)O2 [Compound 2, (R)-2-(9-(1H-1,2,4-triazol-1-yl)nonyl)-2,5,7,8-tetramethylchroman-6-ol] | – | – | – | – | – | – | – | inhibited
3 | Cc1c(C)c2c(c(C)c1O)CC[C@@](C)(CCCCCCCCCn1ccnn1)O2 [Compound 3, (R)-2-(9-(1H-1,2,3-triazol-1-yl)nonyl)-2,5,7,8-tetramethylchroman-6-ol] | – | – | – | – | – | – | – | inhibited
